# Results taken from ChEMBL document CHEMBL1142889, “Synthesis and anticancer activity of a novel class of flavonoids: 2,4-diarylchromane[4,3-d]-delta(1,9b)-1,2,3-thiadiazolines” (Eur J Med Chem, 2007).
# System: Bel-7402
# Experiment: Antiproliferative activity against Bel7402 cells after 72 hrs by MTT assay
# Format: functional, cell-based
# Conditions: Homo sapiens, Bel-7402, 72 h
# How it was run: (§1)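 Cells were exposed to compound for 72 h. MTT in RPMI-1640 was then added and incubated for a further 4 h at 37 °C. Three replicate wells were used per point. IC50 for cell-viability inhibition was calculated from three independent experiments.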
row,SMILES,IC50 [µg/mL]
1,CCOC12SN(c3ccc([N+](=O)[O-])cc3Cl)N=C1c1cc(C)ccc1OC2(OCC)c1cc(OC)c(OC)cc1Cl (racemic),> 50
2,CCOC12SN(c3ccc([N+](=O)[O-])cc3Cl)N=C1c1c(OC)cc(OC)c(Cl)c1OC2(OCC)c1ccc(Cl)cc1 (racemic),> 50
3,CCOC12SN(c3ccc(S(C)(=O)=O)cc3Cl)N=C1c1c(OC)cc(OC)c(Cl)c1OC2(OCC)c1ccc(Cl)cc1 (racemic),24.8
4,CCOC12SN(c3ccc([N+](=O)[O-])cc3Cl)N=C1c1c(OC)cc(OC)c(Cl)c1OC2(OCC)c1ccccc1Cl (racemic),> 50
5,CCOC12SN(c3ccc([N+](=O)[O-])cc3Cl)N=C1c1ccccc1OC2(OCC)c1ccc(Cl)cc1 (racemic),11.8
6,CCOC12SN(c3ccc(S(C)(=O)=O)cc3Cl)N=C1c1cc(C)ccc1OC2(OCC)c1ccc(OC)cc1 (racemic),40.4
7,CCOC12SN(c3ccc([N+](=O)[O-])cc3Cl)N=C1c1cc(C)ccc1OC2(OCC)c1ccc(OC)cc1 (racemic),21.8
8,CCOC12SN(c3ccc([N+](=O)[O-])cc3Cl)N=C1c1cc(C)ccc1OC2(OCC)c1cc2c(cc1Cl)OCO2 (racemic),> 50
9,O=C1CC(c2ccccc2)Oc2ccccc21 (stereo not given) [FLAVANONE],> 50
10,CCOC12SN(c3ccc(S(C)(=O)=O)cc3Cl)N=C1c1ccccc1OC2(OCC)c1ccc(Cl)cc1 (racemic),10.3

# System: not listed separately
# Experiment: Antiproliferative activity against ECA109 cells after 72 hrs by MTT assay
# Format: functional, cell-based
# Conditions: Homo sapiens, ECa-109, 72 h
# How it was run: as §1
row,SMILES,IC50 [µg/mL]
1,CCOC12SN(c3ccc([N+](=O)[O-])cc3Cl)N=C1c1cc(C)ccc1OC2(OCC)c1cc(OC)c(OC)cc1Cl (racemic),> 50
2,CCOC12SN(c3ccc([N+](=O)[O-])cc3Cl)N=C1c1c(OC)cc(OC)c(Cl)c1OC2(OCC)c1ccc(Cl)cc1 (racemic),> 50
3,CCOC12SN(c3ccc(S(C)(=O)=O)cc3Cl)N=C1c1c(OC)cc(OC)c(Cl)c1OC2(OCC)c1ccc(Cl)cc1 (racemic),20.1
4,CCOC12SN(c3ccc([N+](=O)[O-])cc3Cl)N=C1c1c(OC)cc(OC)c(Cl)c1OC2(OCC)c1ccccc1Cl (racemic),> 50
5,CCOC12SN(c3ccc([N+](=O)[O-])cc3Cl)N=C1c1ccccc1OC2(OCC)c1ccc(Cl)cc1 (racemic),6.9
6,CCOC12SN(c3ccc(S(C)(=O)=O)cc3Cl)N=C1c1cc(C)ccc1OC2(OCC)c1ccc(OC)cc1 (racemic),1.5
7,CCOC12SN(c3ccc([N+](=O)[O-])cc3Cl)N=C1c1cc(C)ccc1OC2(OCC)c1ccc(OC)cc1 (racemic),> 50
8,CCOC12SN(c3ccc([N+](=O)[O-])cc3Cl)N=C1c1cc(C)ccc1OC2(OCC)c1cc2c(cc1Cl)OCO2 (racemic),> 50
9,O=C1CC(c2ccccc2)Oc2ccccc21 (stereo not given) [FLAVANONE],27.7
10,CCOC12SN(c3ccc(S(C)(=O)=O)cc3Cl)N=C1c1ccccc1OC2(OCC)c1ccc(Cl)cc1 (racemic),5.9

# System: PC-3
# Experiment: Antiproliferative activity against PC3 cells after 72 hrs by MTT assay
# Format: functional, cell-based
# Conditions: Homo sapiens, PC-3, 72 h
# How it was run: as §1
row,SMILES,IC50 [µg/mL]
1,CCOC12SN(c3ccc([N+](=O)[O-])cc3Cl)N=C1c1cc(C)ccc1OC2(OCC)c1cc(OC)c(OC)cc1Cl (racemic),> 50
2,CCOC12SN(c3ccc([N+](=O)[O-])cc3Cl)N=C1c1c(OC)cc(OC)c(Cl)c1OC2(OCC)c1ccc(Cl)cc1 (racemic),15.8
3,CCOC12SN(c3ccc(S(C)(=O)=O)cc3Cl)N=C1c1c(OC)cc(OC)c(Cl)c1OC2(OCC)c1ccc(Cl)cc1 (racemic),> 50
4,CCOC12SN(c3ccc([N+](=O)[O-])cc3Cl)N=C1c1c(OC)cc(OC)c(Cl)c1OC2(OCC)c1ccccc1Cl (racemic),> 50
5,CCOC12SN(c3ccc([N+](=O)[O-])cc3Cl)N=C1c1ccccc1OC2(OCC)c1ccc(Cl)cc1 (racemic),4.1
6,CCOC12SN(c3ccc(S(C)(=O)=O)cc3Cl)N=C1c1cc(C)ccc1OC2(OCC)c1ccc(OC)cc1 (racemic),0.6
7,CCOC12SN(c3ccc([N+](=O)[O-])cc3Cl)N=C1c1cc(C)ccc1OC2(OCC)c1ccc(OC)cc1 (racemic),> 50
8,CCOC12SN(c3ccc([N+](=O)[O-])cc3Cl)N=C1c1cc(C)ccc1OC2(OCC)c1cc2c(cc1Cl)OCO2 (racemic),> 50
9,O=C1CC(c2ccccc2)Oc2ccccc21 (stereo not given) [FLAVANONE],16.6
10,CCOC12SN(c3ccc(S(C)(=O)=O)cc3Cl)N=C1c1ccccc1OC2(OCC)c1ccc(Cl)cc1 (racemic),3.1

# System: MCF7
# Experiment: Antiproliferative activity against MCF7 cells after 72 hrs by MTT assay
# Format: functional, cell-based
# Conditions: Homo sapiens, MCF7, 72 h
# How it was run: as §1
row,SMILES,IC50 [µg/mL]
1,CCOC12SN(c3ccc([N+](=O)[O-])cc3Cl)N=C1c1cc(C)ccc1OC2(OCC)c1cc(OC)c(OC)cc1Cl (racemic),> 25
2,CCOC12SN(c3ccc([N+](=O)[O-])cc3Cl)N=C1c1c(OC)cc(OC)c(Cl)c1OC2(OCC)c1ccc(Cl)cc1 (racemic),> 25
3,CCOC12SN(c3ccc(S(C)(=O)=O)cc3Cl)N=C1c1c(OC)cc(OC)c(Cl)c1OC2(OCC)c1ccc(Cl)cc1 (racemic),12.6
4,CCOC12SN(c3ccc([N+](=O)[O-])cc3Cl)N=C1c1c(OC)cc(OC)c(Cl)c1OC2(OCC)c1ccccc1Cl (racemic),> 25
5,CCOC12SN(c3ccc([N+](=O)[O-])cc3Cl)N=C1c1ccccc1OC2(OCC)c1ccc(Cl)cc1 (racemic),15
6,CCOC12SN(c3ccc(S(C)(=O)=O)cc3Cl)N=C1c1cc(C)ccc1OC2(OCC)c1ccc(OC)cc1 (racemic),> 25
7,CCOC12SN(c3ccc([N+](=O)[O-])cc3Cl)N=C1c1cc(C)ccc1OC2(OCC)c1ccc(OC)cc1 (racemic),> 25
8,CCOC12SN(c3ccc([N+](=O)[O-])cc3Cl)N=C1c1cc(C)ccc1OC2(OCC)c1cc2c(cc1Cl)OCO2 (racemic),> 25
9,O=C1CC(c2ccccc2)Oc2ccccc21 (stereo not given) [FLAVANONE],> 25
10,CCOC12SN(c3ccc(S(C)(=O)=O)cc3Cl)N=C1c1ccccc1OC2(OCC)c1ccc(Cl)cc1 (racemic),4.1

# System: HL-60
# Experiment: Antiproliferative activity against HL60 cells after 72 hrs by MTT assay
# Format: functional, cell-based
# Conditions: Homo sapiens, HL-60, 72 h
# How it was run: as §1
row,SMILES,IC50 [µg/mL]
1,CCOC12SN(c3ccc([N+](=O)[O-])cc3Cl)N=C1c1cc(C)ccc1OC2(OCC)c1cc(OC)c(OC)cc1Cl (racemic),> 25
2,CCOC12SN(c3ccc([N+](=O)[O-])cc3Cl)N=C1c1c(OC)cc(OC)c(Cl)c1OC2(OCC)c1ccc(Cl)cc1 (racemic),6.7
3,CCOC12SN(c3ccc(S(C)(=O)=O)cc3Cl)N=C1c1c(OC)cc(OC)c(Cl)c1OC2(OCC)c1ccc(Cl)cc1 (racemic),5.6
4,CCOC12SN(c3ccc([N+](=O)[O-])cc3Cl)N=C1c1c(OC)cc(OC)c(Cl)c1OC2(OCC)c1ccccc1Cl (racemic),> 25
5,CCOC12SN(c3ccc([N+](=O)[O-])cc3Cl)N=C1c1ccccc1OC2(OCC)c1ccc(Cl)cc1 (racemic),2.2
6,CCOC12SN(c3ccc(S(C)(=O)=O)cc3Cl)N=C1c1cc(C)ccc1OC2(OCC)c1ccc(OC)cc1 (racemic),0.6
7,CCOC12SN(c3ccc([N+](=O)[O-])cc3Cl)N=C1c1cc(C)ccc1OC2(OCC)c1ccc(OC)cc1 (racemic),> 25
8,CCOC12SN(c3ccc([N+](=O)[O-])cc3Cl)N=C1c1cc(C)ccc1OC2(OCC)c1cc2c(cc1Cl)OCO2 (racemic),> 25
9,O=C1CC(c2ccccc2)Oc2ccccc21 (stereo not given) [FLAVANONE],3.4
10,CCOC12SN(c3ccc(S(C)(=O)=O)cc3Cl)N=C1c1ccccc1OC2(OCC)c1ccc(Cl)cc1 (racemic),2.8

# System: A549
# Experiment: Antiproliferative activity against A549 cells after 72 hrs by MTT assay
# Format: functional, cell-based
# Conditions: Homo sapiens, A549, 72 h
# How it was run: as §1
row,SMILES,IC50 [µg/mL]
1,CCOC12SN(c3ccc([N+](=O)[O-])cc3Cl)N=C1c1cc(C)ccc1OC2(OCC)c1cc(OC)c(OC)cc1Cl (racemic),> 50
2,CCOC12SN(c3ccc([N+](=O)[O-])cc3Cl)N=C1c1c(OC)cc(OC)c(Cl)c1OC2(OCC)c1ccc(Cl)cc1 (racemic),> 50
3,CCOC12SN(c3ccc(S(C)(=O)=O)cc3Cl)N=C1c1c(OC)cc(OC)c(Cl)c1OC2(OCC)c1ccc(Cl)cc1 (racemic),14.5
4,CCOC12SN(c3ccc([N+](=O)[O-])cc3Cl)N=C1c1c(OC)cc(OC)c(Cl)c1OC2(OCC)c1ccccc1Cl (racemic),> 50
5,CCOC12SN(c3ccc([N+](=O)[O-])cc3Cl)N=C1c1ccccc1OC2(OCC)c1ccc(Cl)cc1 (racemic),3.8
6,CCOC12SN(c3ccc(S(C)(=O)=O)cc3Cl)N=C1c1cc(C)ccc1OC2(OCC)c1ccc(OC)cc1 (racemic),1.1
7,CCOC12SN(c3ccc([N+](=O)[O-])cc3Cl)N=C1c1cc(C)ccc1OC2(OCC)c1ccc(OC)cc1 (racemic),> 50
8,CCOC12SN(c3ccc([N+](=O)[O-])cc3Cl)N=C1c1cc(C)ccc1OC2(OCC)c1cc2c(cc1Cl)OCO2 (racemic),> 50
9,O=C1CC(c2ccccc2)Oc2ccccc21 (stereo not given) [FLAVANONE],14.2
10,CCOC12SN(c3ccc(S(C)(=O)=O)cc3Cl)N=C1c1ccccc1OC2(OCC)c1ccc(Cl)cc1 (racemic),4.9

# System: HL-60
# Experiment: Induction of apoptosis in HL60 cells assessed as DNA fragmentation at 0.5 ug/mL after 48 hrs by flow cytometry
# Format: functional, Homo sapiens
# Conditions: not given
# How it was run: (§2)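 HL-60 cells in exponential growth were treated for 48 h. They were washed twice in PBS and fixed in 70% ethanol at −20 °C. Cells were then RNase-treated for 1 h at 37 °C and stained with propidium iodide for 30 min at 4 °C. DNA content of 2 × 10⁴ cells was read by flow cytometry, and the sub-G0/G1 fraction was taken as apoptotic.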
row,SMILES,Activity [%]
1,CCOC12SN(c3ccc(S(C)(=O)=O)cc3Cl)N=C1c1ccccc1OC2(OCC)c1ccc(Cl)cc1 (racemic),3.9

# System: HL-60
# Experiment: Induction of apoptosis in HL60 cells assessed as DNA fragmentation at 1.0 ug/mL after 48 hrs by flow cytometry
# Format: functional, Homo sapiens
# Conditions: not given
# How it was run: as §2
row,SMILES,Activity [%]
1,CCOC12SN(c3ccc(S(C)(=O)=O)cc3Cl)N=C1c1ccccc1OC2(OCC)c1ccc(Cl)cc1 (racemic),25.3

# System: HL-60
# Experiment: Induction of apoptosis in HL60 cells assessed as DNA fragmentation at 2 ug/mL after 48 hrs by flow cytometry
# Format: functional, Homo sapiens
# Conditions: not given
# How it was run: as §2
row,SMILES,Activity [%]
1,CCOC12SN(c3ccc(S(C)(=O)=O)cc3Cl)N=C1c1ccccc1OC2(OCC)c1ccc(Cl)cc1 (racemic),68.3

# System: CCRF S-180
# Experiment: Antitumor activity against S180 cells inoculated in ICR mouse assessed as tumor weight at 80 mg/kg, ip after 8 days
# Format: functional
# Conditions: route intraperitoneal
# How it was run: (§3)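 S180 sarcoma was first passaged in mice for 7 days, then 2.5 × 10⁶ viable cells/mouse were injected s.c. into the armpit of female ICR mice. Compound was given i.p. once daily for 7 consecutive days, starting 24 h after inoculation. Group sizes were 10, or 20 for the saline control. Cyclophosphamide 50.0 mg/kg was the positive control. On day 8 tumors were excised and weighed, and inhibition = (C − T)/C × 100 using mean tumor weights.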
row,SMILES,Activity [g]
1,CCOC12SN(c3ccc(S(C)(=O)=O)cc3Cl)N=C1c1ccccc1OC2(OCC)c1ccc(Cl)cc1 (racemic),0.63

# System: CCRF S-180
# Experiment: Antitumor activity against S180 cells inoculated in ICR mouse assessed as inhibition at 80 mg/kg, ip after 8 days relative to control
# Format: functional
# Conditions: CCRF S-180, ip, 192 h, route intraperitoneal
# How it was run: as §3
row,SMILES,inhibition in vivo at 80 mg/kg [%]
1,CCOC12SN(c3ccc(S(C)(=O)=O)cc3Cl)N=C1c1ccccc1OC2(OCC)c1ccc(Cl)cc1 (racemic),48.2
